Values after ≈ are worked out from the molar mass of the structure shown.
Experiments:
Type in all cases: functional
Col2 = experiment: Cytotoxicity against human Col2 cells; conditions: read-out: ED50 (the source's name)
Procedure, shortened: (§1)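 These human cancer cell lines were established from primary tumors at the authors' institution. Cytotoxicity was assessed in 96-well microtiter plates by a previously described protocol and expressed as ED50 in µg/ml.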

HT-1080 = experiment: Cytotoxicity against human HT1080 cells; conditions: read-out: ED50 (the source's name)
Procedure, shortened: (§2)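 The cell lines came from ATCC. Cytotoxicity was run in 96-well microtiter plates by a previously described method and reported as ED50 in µg/ml.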

[1] = Cytotoxicity against human BC1 cells; conditions: read-out: ED50 (the source's name); procedure, shortened: as §1
KB = experiment: Cytotoxicity against human KB cells; conditions: read-out: ED50 (the source's name); procedure, shortened: as §2
[2] = Cytotoxicity against human KBV1 cells; conditions: KB-V1, read-out: ED50 (the source's name)
Procedure, shortened: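 The KB-V1 line is multidrug resistant. It was derived from KB cells by extended exposure to sublethal vinblastine. It was tested in 96-well microtiter plates by a previously described method, with ED50 in µg/ml as the read-out.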

Lu1 = experiment: Cytotoxicity against human Lu1 cells; conditions: read-out: ED50 (the source's name); procedure, shortened: as §1
P388 = experiment: Cytotoxicity against mouse P388 cells; conditions: read-out: ED50 (the source's name); procedure, shortened: as §2
SK-MEL-2 = experiment: Cytotoxicity against human SK-MEL-2 cells; conditions: read-out: ED50 (the source's name)

| Compound | EC50 (Col2) | EC50 (HT-1080) | EC50 [1] | EC50 (KB) | EC50 [2] | EC50 (Lu1) | EC50 (P388) | EC50 (SK-MEL-2) |
| --- | --- | --- | --- | --- | --- | --- | --- | --- |
| C=C1CC[C@@H]2[C@H]([C@H]3[C@H]1CC[C@]3(C)O)C2(C)C [SPATHULENOL] | > 20 µg/mL | > 20 µg/mL | > 20 µg/mL | > 20 µg/mL | > 20 µg/mL | > 20 µg/mL | > 20 µg/mL | 6.3 µg/mL (≈ 28.6 µM) |
| C[C@@H]1CC[C@@]23COC(=O)[C@H]2C[C@@H](O)C=C3[C@@]1(C)CCc1ccoc1 [GUADICHAUDONE] | > 20 µg/mL | > 20 µg/mL | > 20 µg/mL | > 20 µg/mL | > 20 µg/mL | > 20 µg/mL | 11.7 µg/mL (≈ 35.4 µM) | > 20 µg/mL |
| COc1c(O)cc2oc(-c3ccc(O)cc3)cc(=O)c2c1O [HISPIDULIN] | > 20 µg/mL | 5.2 µg/mL (≈ 17.3 µM) | 19 µg/mL (≈ 63.3 µM) | 5.6 µg/mL (≈ 18.7 µM) | 2.8 µg/mL (≈ 9.33 µM) | 17.6 µg/mL (≈ 58.6 µM) | 0.8 µg/mL (≈ 2.66 µM) | 11.5 µg/mL (≈ 38.3 µM) |
| O=c1cc(-c2ccc(O)cc2)oc2cc(O)cc(O)c12 [APIGENIN] | 19.3 µg/mL (≈ 71.4 µM) | 12.2 µg/mL (≈ 45.1 µM) | > 20 µg/mL | > 20 µg/mL | 16.8 µg/mL (≈ 62.2 µM) | 14 µg/mL (≈ 51.8 µM) | 12.2 µg/mL (≈ 45.1 µM) | 13.6 µg/mL (≈ 50.3 µM) |
| CC(=O)O[C@@H]1C=C2C(=O)OC[C@]23CC[C@@H](C)[C@](C)(CCC2=CC(=O)OC2)C3C1 (stereo partly drawn) [ARTICULIN ACETATE] | > 20 µg/mL | > 20 µg/mL | > 20 µg/mL | > 20 µg/mL | > 20 µg/mL | > 20 µg/mL | 1.7 µg/mL | > 20 µg/mL |
| C[C@H]1CC=C2C(CO)(CO)CCC[C@]2(C)C1CC[C@@H](CCO)COC(=O)/C=C/c1ccc(O)cc1 (stereo partly drawn) [GUADICHAUDOL C] | 19.3 µg/mL (≈ 39.7 µM) | 12.4 µg/mL (≈ 25.5 µM) | 19 µg/mL (≈ 39 µM) | > 20 µg/mL | 4.7 µg/mL (≈ 9.66 µM) | 13.1 µg/mL (≈ 26.9 µM) | 2.4 µg/mL (≈ 4.93 µM) | 11.2 µg/mL (≈ 23 µM) |

Reference: ChEMBL document CHEMBL1149072, “Cytotoxic constituents of Baccharis gaudichaudiana” (1994)
